Source: PubChem BioAssay (several laboratories)
In the library only some 3.4% were active in any assay of this set; here they are far more common.
ANO1 block: blocks the mouse calcium-activated chloride channel TMEM16A; AID 588511; normalized B-score (activity score, 25-100; higher = stronger inhibition) at 10 µM; Q8BHY3; HEK293 TMEM16A/YFP iodide influx fluorescence, ionomycin; actives 1.2% (n = 310,000);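 active = ratio plate-corrected score three or more library SD toward inhibition, starting fluorescence score within five deviations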;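 also: score derived from kinetic fluorescence span divided by baseline fluorescence per well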
IMP-1 inh: inhibitors of Pseudomonas aeruginosa IMP-1 metallo-beta-lactamase; purified IMP-1, nitrocefin hydrolysis, epi-absorbance fluorescence; inhibition, % at 5.6 µM; AID 1556; actives 0.45% (n = 290,000);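 active = inhibition above the mean plus 3 SD of all compounds in the same screening run, cut at about 4.5% in these data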;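 also: 0% = IMP-1 with DMSO and 100% = DMSO wells lacking enzyme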
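System – purified recombinant IMP-1 beta-lactamase · Input – IMP-1 dispensed at 0.2 nM · Timing – 15 min preincubation plus 25 min reaction at 25 °C · Signal – Epi-absorbance fluorescence, 480 nm excitation, 530 nm emission · Measure – percent IMP-1 inhibition derived from blank-referenced optical density · Controls – Enzyme-plus-DMSO low control, enzyme-free DMSO high control · Replication – singlicate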
CHT PAM: allosterically activates the human high affinity choline transporter; Q9GZV3; CHT-expressing cells, membrane potential dye, choline EC20; stronger effect = higher value; LV-AA mutant CHT in HEK293 cells; B-score at 10 µM; actives 0.49% (n = 310,000);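 active = initial fluorescence not abnormally high and integrated response B-score, plate-corrected, over 3 SD above library mean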
Target sequence (Q9GZV3 whole entry, looked up): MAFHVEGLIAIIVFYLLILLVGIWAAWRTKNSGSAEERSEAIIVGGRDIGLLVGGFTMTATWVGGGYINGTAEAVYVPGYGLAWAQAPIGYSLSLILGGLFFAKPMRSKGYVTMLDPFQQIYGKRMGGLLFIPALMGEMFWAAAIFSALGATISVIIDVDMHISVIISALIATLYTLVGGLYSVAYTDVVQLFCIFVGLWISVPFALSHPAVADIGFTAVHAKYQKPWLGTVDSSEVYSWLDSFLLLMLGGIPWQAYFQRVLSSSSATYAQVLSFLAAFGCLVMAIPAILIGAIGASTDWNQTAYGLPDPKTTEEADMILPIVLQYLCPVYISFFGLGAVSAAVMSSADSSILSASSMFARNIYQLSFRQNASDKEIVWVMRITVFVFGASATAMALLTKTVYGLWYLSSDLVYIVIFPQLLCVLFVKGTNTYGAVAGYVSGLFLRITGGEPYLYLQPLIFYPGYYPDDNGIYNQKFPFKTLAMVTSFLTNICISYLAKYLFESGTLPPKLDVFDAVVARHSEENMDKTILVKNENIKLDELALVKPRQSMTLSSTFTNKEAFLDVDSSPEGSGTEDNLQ
VIM-2 inh: blocks Pseudomonas aeruginosa VIM-2 metallo-beta-lactamase | purified VIM-2, nitrocefin hydrolysis, epi-absorbance fluorescence | inhibition, % at 5.6 µM | actives 0.89% (n = 290,000) | AID 1527;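 active = inhibition above the mean of all tested compounds plus 3 SD, cutoff set per screening run, cut at about 7.5% in these data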;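 also: red hydrolysis product quenches plate fluorescence so inhibitors raise well fluorescence; 0% = enzyme with DMSO and 100% = DMSO without enzyme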
ANO1 activ: mouse TMEM16A channel activation, primary screen | Q8BHY3 | HEK293 TMEM16A/YFP-H148Q/I152L, iodide quench fluorescence; stronger effect = lower value | B-score at 10 µM | actives 0.3% (n = 340,000);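 active = fluorescence-ratio B-score plate-corrected deviation score at least 3 library SD below zero, with starting fluorescence score within 5 deviations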;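 also: channel opened by trigger with iodide after compound preincubation; score built on the fluorescence ratio of max minus min over baseline; more negative score means more quench and so TMEM16A activation or potentiation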
CHT block: inhibits the human high affinity choline transporter; Q9GZV3; CHT-expressing cells, membrane potential dye, choline response; stronger effect = lower value; B-score at 10 µM; actives 0.86% (n = 310,000);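 active = B-score over 3 SD under the library average, and starting fluorescence ratio not unusually high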;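 also: choline stimulus applied at its EC90 after an EC20 pre-addition; B-score computed on integrated fluorescence ratio after choline addition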
CHT inh conf: human CHT inhibition, confirmatory screen; shares compounds with CHT block; CHT-expressing cells, choline membrane potential dye; LV-to-AA substituted CHT, HEK293 cells; CHT activity remaining % of control (stronger effect = lower value), % at 10 µM; actives 70% (n = 2,400);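 active = choline transporter activity left, mean of duplicates at 10 µM, below buffer-only control mean minus 3 SD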;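 also: depolarization triggered by choline at its EC90 following an EC20 pre-addition; 0% = hemicholinium-3 full block and 100% = buffer-only control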
HEK293 CHT ctr: CHT inhibitor counter-screen hit in parental HEK293 cells; shares compounds with CHT block; actives 4% (n = 2,400); AID 493222; membrane potential ratio readout (active if shifted either direction beyond buffer ±3SD; no single direction) at 10 µM; membrane potential dye, choline response; active = decrease or increase beyond buffer ±3SD;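 also: parental cells lack the transporter so any hit is non-specific; ratio is peak minus trough fluorescence over baseline after EC90 choline challenge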
* marks the source's active call; other numbers are inactive results; i = inactive; / = no result shown.

SMILES	ANO1 block	IMP-1 inh	CHT PAM	VIM-2 inh	ANO1 activ	CHT block	CHT inh conf	HEK293 CHT ctr
COc1ccc(OC)c(C2=Nn3c(nnc3-c3ccco3)SC2)c1	i	-3	i	6	i	i	/	/
CNc1ccc(C(=O)OCC(=O)Nc2ccnn2C(C)C)cc1[N+](=O)[O-]	/	/	/	/	i	/	/	/
CC(C)Nc1nc(Cl)nc(N(C#N)CN2C(=O)c3ccccc3C2=O)n1	i	-3	i	-4	i	-6.9*	40%*	i
CC(/C=C1\SC(=S)N(NC(=O)c2ccncc2)C1=O)=C\c1ccccc1	i	0	i	-3	i	-6.5*	15%*	i
Cc1cccc(C(=O)N[C@H](C(=O)Nc2ncc(C)s2)C(C)C)c1	i	-3	i	-3	i	-11*	i	i
C=Cn1cc[n+](CC(=O)c2ccc(Cl)c(Cl)c2)c1	i	-4	i	-2	i	-7.2*	48%*	i
CS(=O)(=O)n1nc(OC(=O)c2cccc3ccccc23)cc1N	i	-4	i	-1	i	-5.4*	63%*	i
CC(C)(C)n1ncc2c(=O)n(CC(=O)OCc3ccccc3)cnc21	i	-1	i	-1	i	-6.7*	i	i
C/C(=N/NC(N)=S)c1cc2ccc(O)cc2oc1=O	i	0	i	1	i	i	/	/
NC(=S)N/N=C1/CCSc2ccc3ccccc3c21	i	-6	i	-1	i	-5.6*	68%*	i
CS(=O)(=O)c1ncc(Cl)c(C(=O)Nc2ccc(N3CCOCC3)cc2)n1	i	-2	i	-2	i	-6.9*	56%*	i
CCn1nnnc1SCC(=O)Nc1nc2ccccc2s1	i	-3	i	-7	i	i	/	/
O=C(CCNC(=O)c1ccco1)Nc1ccc(OC(F)(F)F)cc1	i	-3	i	-5	i	i	/	/
CCOCCCn1c(SCC(=O)Nc2cccc(S(=O)(=O)NC3=NCCCCC3)c2)nc2ccccc2c1=O	i	-4	i	-1	i	-6.4*	i	i
Cn1c2c(c(=O)c3ccccc31)CCC(C)(C)O2	i	-1	i	0	i	i	/	/
CCN(CC(=O)Nc1ccc(NC(C)=O)cc1)C(=O)CCCc1nc2ccccc2s1	/	/	/	/	i	/	/	/
O=C(CC1SCCNC1=O)Nc1cccc([N+](=O)[O-])c1 (configuration not stated)	i	-2	i	-3	i	i	/	/
NC(=O)c1ccc(C2SCC(=O)N2Cc2ccccc2)cc1 (configuration not stated)	i	-3	i	-2	i	-6.3*	i	i
Cc1cc(/C=N/NC(N)=O)c(C)c(CO)c1	i	-2	i	-4	i	i	/	/
Cn1c2c(c(=O)c3ccccc31)CCCC2	i	-3	i	1	i	-9*	3.9%*	i
CC(=O)Nc1ccc(Oc2ncccn2)c(Cl)c1	i	-5	i	-3	i	-5.6*	i	i
O=C(CSc1nnc(CNC(=O)c2ccco2)o1)Nc1cccc(F)c1	i	-3	i	-1	i	i	/	/
CCCC1CC(=O)NC1(C(=O)OCC)C(=O)OCC (configuration not stated)	/	/	/	/	i	/	/	/
CCCCOc1ccc(C(=O)NNC(=O)C2C3C=CC(C3)C2C(=O)O)cc1 (configuration not stated)	i	-2	i	-2	i	i	/	/
Cc1ccc[n+](CC(=O)c2ccc(Cl)cc2)c1	i	-3	i	-3	i	-11*	5.6%*	i
SMILES	ANO1 block	IMP-1 inh	CHT PAM	VIM-2 inh	ANO1 activ	CHT block	CHT inh conf	HEK293 CHT ctr
CC(C)c1ccc(C(=O)NC(=S)Nc2ccc3[nH]c(=O)[nH]c3c2)cc1	i	-1	i	-2	i	i	/	/
Cc1cc(/C=N/NC(=O)c2ccncc2)c(C)n1-c1ccccc1	i	-2	i	-4	i	-6.8*	30%*	i
COC(=O)N/N=C/c1cc(C)n(-c2ccccc2)c1C	i	-2	i	-4	i	-8.3*	23%*	i
CCN1C(=O)[C@H]2[C@@H](c3ccc(C)cc3)N3C(=O)N(c4ccccc4)C(=O)[C@@]3(C)[C@H]2C1=O	i	-3	i	-1	i	i	/	/
CC(NC(=O)Cc1ccc(S(=O)(=O)N2CCOCC2)s1)c1ccc(Br)cc1 (configuration not stated)	/	/	/	/	i	/	/	/
C1CN(CCN2CCOCC2)CCN1	i	-2	i	0	i	i	/	/
O=C(NCc1ccncc1)c1cc(F)c(F)cc1Cl	i	-2	i	0	i	i	/	/
O=C(C1=C[C@@H](c2ccccc2)C[C@@H](OCCCCO)O1)N1CCOCC1	100*	3	i	1	i	-10*	i	i
N#CC1=C(N)NC(SCC(=O)c2ccccc2)=C(C#N)C12CCCC2	i	-4	i	-4	i	i	/	/
Cc1n[nH]c(=O)c2c(NC(=O)CSc3nncs3)oc(C)c12	i	/	i	/	i	i	/	/
CCCn1c(=O)c2ccccc2n2c(SCCOc3ccccc3)nnc12	i	-2	i	-1	i	-6.2*	i	i
CSc1ccccc1NC(=O)Nc1ccccc1Cl	i	-2	i	-1	i	i	/	/
Cc1cc2[nH]c3ccccc3c2c(C)n1	i	-2	i	-2	i	-7.3*	34%*	i
